MrgX1 antagonist = antagonists of human MrgX1 receptor; Q96LB2; MRGX1-HEK293 calcium flux, Fluo-4, BAM8-22 antagonism; active compounds read low; B-score at 10 µM; 1.3% of 310,000 active;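 active means calcium-response B-score plate-corrected more than 3 library SD below zero, starting fluorescence within 5 deviations, no agonist response on first addition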;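 further: peak minus trough fluorescence over baseline after final BAM8-22 challenge near maximal dose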
Target sequence (Q96LB2 whole entry, looked up): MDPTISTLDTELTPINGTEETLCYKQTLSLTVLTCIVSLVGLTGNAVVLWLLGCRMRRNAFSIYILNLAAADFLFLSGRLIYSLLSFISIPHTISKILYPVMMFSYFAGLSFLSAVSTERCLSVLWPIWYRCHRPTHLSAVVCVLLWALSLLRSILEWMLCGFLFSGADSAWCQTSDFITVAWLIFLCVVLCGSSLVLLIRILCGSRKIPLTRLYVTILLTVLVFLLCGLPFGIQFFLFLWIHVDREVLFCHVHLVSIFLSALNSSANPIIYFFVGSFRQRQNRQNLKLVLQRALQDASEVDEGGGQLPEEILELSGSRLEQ
RGS4 block = human RGS4 inhibition | HEK293 M3R/RGS4 inducible, Fluo-4 calcium flux; active compounds read high; triggered by carbachol at its EC20 | B-score at 10 µM | 0.45% of 310,000 active;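 active means B-score, a plate-corrected calcium signal, over three deviations above library mean, with baseline fluorescence within five deviations of library mean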;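 further: RGS4 expression induced by doxycycline in cells with stable M3 receptor; B-score is computed from the integrated fluorescence ratio over baseline after carbachol; higher B-score means a larger calcium signal and so more RGS4 inhibition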
Target sequence (P49798 whole entry, looked up): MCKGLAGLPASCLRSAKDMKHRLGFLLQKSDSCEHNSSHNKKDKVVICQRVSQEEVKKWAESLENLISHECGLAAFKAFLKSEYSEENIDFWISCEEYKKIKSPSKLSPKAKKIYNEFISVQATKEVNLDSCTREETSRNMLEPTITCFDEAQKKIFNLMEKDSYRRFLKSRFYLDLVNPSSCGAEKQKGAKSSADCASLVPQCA
RGS4 pot = RGS4 potentiation or activation; HEK293 M3R/inducible RGS4, carbachol calcium flux Fluo4; active compounds read low; B-score at 10 µM; 0.92% of 310,000 active;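 active means B-score of the integrated calcium signal more than 4 SD below the library mean, with starting fluorescence not abnormally high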;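 further: negative B-score means reduced calcium response which marks RGS4 activation or potentiation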
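Reagent: ECmax carbachol challenge; Test system: M3R-expressing HEK293 line, RGS4 induced by doxycycline; Schedule: overnight RGS4 induction, 30 min dye load 37 °C, 20 min compound RT; Detection: calcium dye Fluo4 fluorescence; Read-out: Agonist-evoked peak-minus-minimum fluorescence over baseline, integrated ratio, B score.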
MrgX1 ag = human MrgX1 receptor agonism, primary screen | MrgX1-HEK293 cells, Fluo-4 calcium fluorescence, agonist mode; active compounds read high | 0.44% of 310,000 active | B-score at 10 µM | Q96LB2;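 active means calcium response B-score plate-corrected fluorescence ratio at least 3 library SD, with starting fluorescence B-score inside 5 SD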
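Test system: HEK293 cells stably expressing human MrgX1 receptor; Input: fifteen thousand cells per well; Dosing: compound delivered in addition one of three; Schedule: overnight seeding, then 1 h dark dye loading; Technique: Fluo-4 NW calcium fluorescence; Measure: B-scored fluorescence response ratio; Controls: positive and negative controls per plate.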
MrgX1 PAM = allosterically activates human MrgX1 receptor signaling. B-score at 10 µM. MrgX1-HEK293, Fluo-4 calcium flux, FDSS; active compounds read high. 0.63% of 310,000 active;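 active means plate-corrected calcium response at least 3 library SD above typical, normal starting fluorescence, not activating the receptor alone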;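 further: compound read alongside a low EC10 to EC30 dose of BAM8-22 agonist; peak minus trough fluorescence over baseline measured at the second addition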
MrgX1 ag confirm = confirmation of human MrgX1 receptor agonists. shares compounds with MrgX1 ag. MrgX1-HEK293, Fluo-4 calcium fluorescence, FDSS. activation, % at 10 µM. 78% of 600 active;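 active means calcium signal rise, corrected for plate position, at least 3 library SD high, with starting brightness within 5 such deviations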
HEK293 Ca flux = counter-screen for MrgX1 antagonists: effect in parental HEK293 cells; fluorescence ratio F(max-min)/F0 at 10 µM; shares compounds with MrgX1 antagonist; Fluo-4 calcium fluorescence, FDSS; 2% of 4,000 active; AID 624111;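 active means duplicate-averaged calcium fluorescence ratio at least three times the standard deviation of buffer wells, a nonspecific response in parental cells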
HEK293 Ca counter = MrgX1 allosteric activator counter-screen hit in parental HEK293 cells; shares compounds with MrgX1 antagonist; parental HEK293 calcium flux, Fluo-4 fluorescence ratio; active compounds read high; fluorescence ratio F(max-min)/F0 at 10 µM; 0.4% of 4,000 active;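 active means calcium fluorescence ratio, averaged over duplicates, at least 3 SD of the buffer-well ratio, meaning a nonspecific response in receptor-free cells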;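 further: untransfected parental HEK293 lacking MrgX1 used as counterscreen for MrgX1 allosteric activators; fluorescence change taken during the second addition on a kinetic imager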
HEK293 Ca cntr2 = activity in parental HEK293 cells lacking MrgX1 receptor. Fluo-4 calcium fluorescence (FDSS); active compounds read high. fluorescence ratio F(max-min)/F0 at 10 µM. 8.7% of 4,000 active. shares compounds with MrgX1 antagonist;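 active means calcium fluorescence ratio at least three times the spread of buffer wells, meaning a non-specific response in parental cells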
* hit, by the source's call; i = inactive; . = no result given. Most compounds without a hit are left out; they make up all but 3.5% or so of the library.

SMILES	MrgX1 antagonist	RGS4 block	RGS4 pot	MrgX1 ag	MrgX1 PAM	MrgX1 ag confirm	HEK293 Ca flux	HEK293 Ca counter	HEK293 Ca cntr2
O=C(O)Cc1sc(Nc2ccc(F)cc2)nc1-c1cccs1	i	i	i	32*	i	i	i	i	i
COC(=O)CC1=C(C(=O)OC)C(c2ccc3c(c2Cl)OCO3)C(C#N)=C(N)O1 (stereo not drawn)	i	i	i	41*	i	172%*	i	i	i
Fc1ccc2[nH]c3c(NCc4ccccc4)ncnc3c2c1	i	i	i	38*	i	251%*	i	i	54*
COc1ccc(Br)cc1CSC(=N)N	i	i	i	34*	i	148%*	i	i	i
Cn1c(-c2ccccc2)c(CCO)c2ccccc21	i	i	i	43*	i	184%*	i	i	i
COc1ccc(N(CC(=O)NC2CC3CCC2C3)S(=O)(=O)c2ccc(C)c([N+](=O)[O-])c2)cc1 (stereo not drawn)	i	i	i	i	i	.	.	.	.
CCOc1ccc(C(C(=O)NCC2CCCO2)N(Cc2cccs2)C(=O)c2snc(C(N)=O)c2N)cc1 (stereo not drawn)	i	i	i	i	i	.	.	.	.
Cc1cc(N2CCOCC2)nc(N)n1	i	i	i	73*	i	275%*	i	i	78*
O=C(CC(=O)c1c(F)cccc1Cl)c1ccccc1O	i	i	i	53*	i	326%*	i	i	73*
CCCN1CCC(NC(=S)Nc2ccc(S(N)(=O)=O)cc2)CC1	i	i	i	i	i	.	.	.	.
CN(Cc1cnccn1)Cc1nc(Cc2ccccc2Cl)no1	i	i	i	i	i	.	.	.	.
Cc1cc(C)c2c(=O)n(CC(=O)NC3CCCC3)sc2n1	i	i	i	29*	i	183%*	i	i	i
CCC(=O)CCC(=O)c1ccc2ccccc2c1	i	i	i	i	i	.	.	.	.
COc1ccc(C(=O)NCC(=O)N/N=C(C)\C=C\c2ccccc2)cc1OC	i	i	i	i	i	.	.	.	.
Cc1sc(NC(=O)CN(C(=O)c2ccccc2F)C2CCCC2)c(C(N)=O)c1C	i	i	i	i	i	.	.	.	.
CCc1nc2ccccc2n1Cc1ccc(OC)c(OC)c1	i	i	i	41*	i	i	i	i	i
O=C(CSc1nnc(NC(=O)C2CCC2)s1)NC1CC1	i	i	i	40*	i	i	i	i	i
COc1cccc(-c2nnc(NC(=O)c3cccc(F)c3)o2)c1	i	i	i	28*	i	686%*	i	i	107*
CC(C)n1nc(C(=O)Nc2nc3ccc(S(C)(=O)=O)cc3s2)c2ccccc2c1=O	i	i	i	i	i	.	.	.	.
O=C(O)c1ccc(-c2nc3ccccc3s2)o1	i	i	i	i	i	.	.	.	.
Cc1ccc(CNC(=O)c2ccc(Cl)c(S(N)(=O)=O)c2)n1C	i	i	i	71*	i	283%*	i	i	i
Cc1ccc(Cn2ncc3c(N4CCN(C5CCCC5)CC4)ncnc32)cc1	i	i	i	i	i	.	.	.	.
Cc1cc(C)cc(NC(=O)Nc2ccc(N3CCCCC3)cc2)c1	i	i	i	30*	i	i	i	i	i
CC(=Nc1ccccc1)c1sc2ccccc2c1O	i	i	i	61*	i	376%*	i	i	100*
CCN(CC(=O)Nc1ccccc1OC)C(=O)c1ccc(N(C)S(=O)(=O)c2ccc(C)cc2)cc1	i	i	i	i	i	.	.	.	.
SMILES	MrgX1 antagonist	RGS4 block	RGS4 pot	MrgX1 ag	MrgX1 PAM	MrgX1 ag confirm	HEK293 Ca flux	HEK293 Ca counter	HEK293 Ca cntr2
O=C(CN1C(=O)C2C3CC(C(Br)C3Br)C2C1=O)N1CCOCC1 (stereo not drawn)	i	i	i	i	i	.	.	.	.
Cc1onc(-c2c(Cl)cccc2Cl)c1C(=O)Nc1ccc(C(N)=O)cc1	i	i	i	i	i	.	.	.	.
Cc1[nH]nc(-c2ccc(O)cc2O)c1Oc1ccccc1	i	i	i	28*	i	179%*	i	i	i
ClCC1=Nc2ccccc2Cc2ccccc21	i	i	i	29*	i	111%*	i	i	i
COc1ccc(CNC(=O)COC(=O)/C=C/c2cccc(Br)c2)cc1	i	i	i	i	i	.	.	.	.
COc1ccc(C(=O)N/N=C(\C)c2ccc(NC(=O)Cc3ccccc3)cc2)c(OC)c1	i	i	i	i	i	.	.	.	.
NNc1nc(-c2ccccc2Cl)nc2ccccc12	i	i	i	i	i	.	.	.	.
CCCC1CCC(C(=O)Nn2cnc3ccccc3c2=O)CC1 (stereo not drawn)	i	i	i	i	i	.	.	.	.
O=C(O)CC1S/C(=N\N=C2\C(=O)Nc3ccccc32)N(c2ccc(O)cc2)C1=O (stereo not drawn)	i	i	i	i	i	.	.	.	.
Cn1cccc1C1NC(=O)c2c(sc3c2CCC(C(C)(C)C)C3)N1 (stereo not drawn)	i	i	i	i	i	.	.	.	.
CCn1c(O)c(N=NC(=O)C(O)c2ccccc2)c2ccccc21 (stereo not drawn)	i	i	i	i	i	.	.	.	.
ClCc1nc2ccccc2c2ccccc12	i	i	i	44*	i	88%*	i	i	i
NCC12CC3CC(C1)CC(c1ccc(Cl)cc1)(C3)C2	i	i	-7.2*	34*	i	135%*	i	i	i
N#Cc1nc(Cl)c(Cl)c(NN)c1Cl	i	i	i	i	i	.	.	.	.
Cc1ccc(F)cc1NC(=O)N1c2ccccc2NC(=O)CC1C (stereo not drawn)	i	i	i	i	i	.	.	.	.
CC1(C)Cc2c(c(-c3ccco3)nc3sc4c(NCC5CCCO5)ncnc4c23)CO1 (stereo not drawn)	i	i	i	49*	i	208%*	i	i	45*

Screens: PubChem BioAssay, Johns Hopkins Ion Channel Center
